The source made the active and inactive calls. The calls are words filed in the database; no cut-off is given here.
Legend:
[1] = target: Mitogen-activated protein kinase 11 (Homo sapiens) (UniProt Q15759); assay: Inhibition of recombinant human full length SAPK2b at 1 uM using myelin basic protein as substrate incubated for 40 mins in presence of [gamma-33P]-ATP by scintillation counting method relative to control
Method in brief: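 Single-point inhibition at 1 uM measured in a commercial kinase profiling panel (KinaseProfiler); each value is the mean of two independent experiments.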

[2] = target: Calcium/calmodulin-dependent protein kinase type 1B (Homo sapiens) (UniProt Q6P2M8); assay: Inhibition of recombinant full length human CAMKIbeta at 1 uM using KKLRRTLSFAEP as substrate incubated for 40 mins in presence of [gamma-33P]-ATP by scintillation counting method relative to control
Method in brief: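 Kinase panel profiling at 1 μM performed by Eurofins KinaseProfiler; percent inhibition reported as mean of two independent experiments.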

Mus musculus = assay: Antiangiogenic activity in Matrigel plug angiogenic BALB/c mouse assessed as reduction in blood vessel formation at 10 to 20 mg/kg, sc measured after 10 days by Matrigel plug assay; format: functional, organism-based
Method in brief: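 Balb/c mice, 5 weeks old, were injected subcutaneously with 750 µL of a 2:1 mix of growth factor-reduced Matrigel and compound (10 or 20 mg/kg) or vehicle. Plugs were harvested after 10 days and the subcutaneous vessels photographed.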

[3] = target: TGF-beta receptor type-1 (Homo sapiens) (UniProt P36897); assay: Inhibition of recombinant human TGFBR1 (200 to end residues) at 1 uM using casein as substrate incubated for 40 mins in presence of [gamma-33P]-ATP by scintillation counting method relative to control
[4] = target: Protein kinase C delta type (Homo sapiens) (UniProt Q05655); assay: Inhibition of recombinant human PKCdelta (2 to end residues) at 1 uM using ERMRPRKRQGSVRRRV as substrate incubated for 40 mins in presence of [gamma-33P]-ATP by scintillation counting method relative to control
Sequence of Protein kinase C delta type (Homo sapiens) (Q05655 whole entry, looked up): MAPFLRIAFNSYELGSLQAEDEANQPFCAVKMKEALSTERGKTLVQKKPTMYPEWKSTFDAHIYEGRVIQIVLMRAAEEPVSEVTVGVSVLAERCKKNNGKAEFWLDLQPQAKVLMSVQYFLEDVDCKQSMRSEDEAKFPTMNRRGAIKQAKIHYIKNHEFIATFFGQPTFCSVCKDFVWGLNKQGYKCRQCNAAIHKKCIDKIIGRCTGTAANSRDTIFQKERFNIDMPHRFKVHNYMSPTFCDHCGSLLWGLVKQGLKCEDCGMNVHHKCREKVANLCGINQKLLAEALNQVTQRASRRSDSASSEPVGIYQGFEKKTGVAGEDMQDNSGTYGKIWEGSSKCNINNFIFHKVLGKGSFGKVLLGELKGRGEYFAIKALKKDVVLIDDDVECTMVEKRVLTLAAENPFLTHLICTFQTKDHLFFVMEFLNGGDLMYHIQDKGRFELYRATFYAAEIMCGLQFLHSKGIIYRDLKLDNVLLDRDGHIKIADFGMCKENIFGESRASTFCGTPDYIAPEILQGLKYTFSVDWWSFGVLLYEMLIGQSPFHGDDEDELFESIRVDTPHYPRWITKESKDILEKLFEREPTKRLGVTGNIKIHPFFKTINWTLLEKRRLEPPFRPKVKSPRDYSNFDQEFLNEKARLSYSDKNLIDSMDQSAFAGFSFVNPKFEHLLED

[5] = target: Ephrin type-A receptor 3 (Homo sapiens) (UniProt P29320); assay: Inhibition of recombinant human EPhA3 (578 to end residues) at 1 uM using poly(Glu, Tyr) 4:1 as substrate incubated for 40 mins in presence of [gamma-33P]-ATP by scintillation counting method relative to control
[6] = Clearance in Sprague-Dawley rat at 10 mg/kg, iv by HPLC-MS analysis; format: ADME, organism-based; conditions: in vivo
Method in brief: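 Rats fitted with jugular vein catheters for serial blood sampling. Compound dissolved in saline with 5% (v/v) DMSO and given as a single 10 mg/kg dose iv or po after an overnight fast, n = 5 per group. Plasma isolated at once and measured by HPLC with tandem MS detection. Parameters derived by noncompartmental fitting.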

[7] = target: Serine/threonine-protein kinase VRK2 (Homo sapiens) (UniProt Q86Y07); assay: Inhibition of recombinant human VRK2 (1 to 336 residues) at 1 uM using casein as substrate incubated for 40 mins in presence of [gamma-33P]-ATP by scintillation counting method relative to control
Method in brief: (§1)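 Tested at a single 1 uM in an outsourced commercial kinase-profiling panel, read as percent inhibition. Each value is the mean of two independent experiments.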

[8] = target: Serine/threonine-protein kinase MRCK beta (Homo sapiens) (UniProt Q9Y5S2); assay: Inhibition of recombinant human MRCKbeta (1 to 473 residues) at 1 uM using KKRNRTLTV as substrate incubated for 40 mins in presence of [gamma-33P]-ATP by scintillation counting method relative to control
[9] = target: Serine/threonine-protein kinase ULK2 (Homo sapiens) (UniProt Q8IYT8); assay: Inhibition of recombinant human ULK2 (1 to 306 residues) at 1 uM using as casein substrate incubated for 40 mins in presence of [gamma-33P]-ATP by scintillation counting method relative to control; method in brief: as §1
Sequence of Serine/threonine-protein kinase ULK2 (Homo sapiens) (Q8IYT8 whole entry, the tested form may be a part): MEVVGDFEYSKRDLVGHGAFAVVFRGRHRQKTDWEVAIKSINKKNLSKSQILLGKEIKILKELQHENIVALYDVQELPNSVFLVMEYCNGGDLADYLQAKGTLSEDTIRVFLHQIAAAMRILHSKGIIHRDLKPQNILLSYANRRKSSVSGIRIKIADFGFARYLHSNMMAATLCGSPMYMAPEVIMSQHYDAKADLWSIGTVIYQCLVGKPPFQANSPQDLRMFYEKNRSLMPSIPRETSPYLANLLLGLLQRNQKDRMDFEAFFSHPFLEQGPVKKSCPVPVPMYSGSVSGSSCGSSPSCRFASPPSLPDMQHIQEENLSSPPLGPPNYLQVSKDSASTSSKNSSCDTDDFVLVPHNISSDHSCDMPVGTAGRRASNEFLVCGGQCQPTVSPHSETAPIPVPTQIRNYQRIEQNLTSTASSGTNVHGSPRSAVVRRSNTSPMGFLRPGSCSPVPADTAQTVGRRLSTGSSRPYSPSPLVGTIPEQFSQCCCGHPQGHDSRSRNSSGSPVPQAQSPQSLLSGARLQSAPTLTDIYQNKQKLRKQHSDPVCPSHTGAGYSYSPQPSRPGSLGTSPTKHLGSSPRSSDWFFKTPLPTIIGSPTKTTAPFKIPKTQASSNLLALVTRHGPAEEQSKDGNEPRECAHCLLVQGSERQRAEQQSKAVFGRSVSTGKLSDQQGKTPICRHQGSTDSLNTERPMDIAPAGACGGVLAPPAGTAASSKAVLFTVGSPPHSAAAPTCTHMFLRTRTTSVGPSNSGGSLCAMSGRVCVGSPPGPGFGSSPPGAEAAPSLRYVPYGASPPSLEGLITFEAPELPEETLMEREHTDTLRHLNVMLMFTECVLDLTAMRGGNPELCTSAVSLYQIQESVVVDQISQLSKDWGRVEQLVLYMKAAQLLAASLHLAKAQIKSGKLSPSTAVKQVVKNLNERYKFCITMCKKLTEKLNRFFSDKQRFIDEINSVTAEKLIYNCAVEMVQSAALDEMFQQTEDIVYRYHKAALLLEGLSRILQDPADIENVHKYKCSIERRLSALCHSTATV

[10] = target: Protein kinase C beta type (Homo sapiens) (UniProt P05771); assay: Inhibition of recombinant human PKCbeta2 (2 to end residues) at 1 uM using histone H1 as substrate incubated for 40 mins in presence of [gamma-33P]-ATP by scintillation counting method relative to control
Sequence of Protein kinase C beta type (Homo sapiens) (P05771 2-671 limits assumed): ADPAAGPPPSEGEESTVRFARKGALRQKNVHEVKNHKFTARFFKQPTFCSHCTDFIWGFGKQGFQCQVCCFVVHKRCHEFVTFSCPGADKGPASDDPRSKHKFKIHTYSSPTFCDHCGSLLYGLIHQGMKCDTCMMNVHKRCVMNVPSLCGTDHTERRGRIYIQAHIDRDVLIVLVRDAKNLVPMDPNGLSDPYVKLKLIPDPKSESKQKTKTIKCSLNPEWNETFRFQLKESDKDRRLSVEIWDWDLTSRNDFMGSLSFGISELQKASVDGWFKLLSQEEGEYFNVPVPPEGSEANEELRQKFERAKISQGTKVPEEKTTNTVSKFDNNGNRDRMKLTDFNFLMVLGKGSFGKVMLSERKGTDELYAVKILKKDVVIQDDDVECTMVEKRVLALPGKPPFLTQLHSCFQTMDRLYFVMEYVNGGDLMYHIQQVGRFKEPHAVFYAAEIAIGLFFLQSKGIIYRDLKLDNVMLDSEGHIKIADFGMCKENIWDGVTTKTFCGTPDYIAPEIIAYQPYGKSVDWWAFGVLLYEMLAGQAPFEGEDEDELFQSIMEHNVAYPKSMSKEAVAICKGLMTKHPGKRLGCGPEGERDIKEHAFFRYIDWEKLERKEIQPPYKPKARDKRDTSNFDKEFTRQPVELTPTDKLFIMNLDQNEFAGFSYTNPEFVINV

[11] = target: Mitogen-activated protein kinase kinase kinase 5 (Homo sapiens) (UniProt Q99683); assay: Inhibition of recombinant human ASK1 (649 to 946 residues) at 1 uM using myelin ba as substrate incubated for 40 mins in presence of [gamma-33P]-ATP by scintillation counting method relative to control; method in brief: as §1
Sequence of Mitogen-activated protein kinase kinase kinase 5 (Homo sapiens) (Q99683 whole entry, the tested form may be a part): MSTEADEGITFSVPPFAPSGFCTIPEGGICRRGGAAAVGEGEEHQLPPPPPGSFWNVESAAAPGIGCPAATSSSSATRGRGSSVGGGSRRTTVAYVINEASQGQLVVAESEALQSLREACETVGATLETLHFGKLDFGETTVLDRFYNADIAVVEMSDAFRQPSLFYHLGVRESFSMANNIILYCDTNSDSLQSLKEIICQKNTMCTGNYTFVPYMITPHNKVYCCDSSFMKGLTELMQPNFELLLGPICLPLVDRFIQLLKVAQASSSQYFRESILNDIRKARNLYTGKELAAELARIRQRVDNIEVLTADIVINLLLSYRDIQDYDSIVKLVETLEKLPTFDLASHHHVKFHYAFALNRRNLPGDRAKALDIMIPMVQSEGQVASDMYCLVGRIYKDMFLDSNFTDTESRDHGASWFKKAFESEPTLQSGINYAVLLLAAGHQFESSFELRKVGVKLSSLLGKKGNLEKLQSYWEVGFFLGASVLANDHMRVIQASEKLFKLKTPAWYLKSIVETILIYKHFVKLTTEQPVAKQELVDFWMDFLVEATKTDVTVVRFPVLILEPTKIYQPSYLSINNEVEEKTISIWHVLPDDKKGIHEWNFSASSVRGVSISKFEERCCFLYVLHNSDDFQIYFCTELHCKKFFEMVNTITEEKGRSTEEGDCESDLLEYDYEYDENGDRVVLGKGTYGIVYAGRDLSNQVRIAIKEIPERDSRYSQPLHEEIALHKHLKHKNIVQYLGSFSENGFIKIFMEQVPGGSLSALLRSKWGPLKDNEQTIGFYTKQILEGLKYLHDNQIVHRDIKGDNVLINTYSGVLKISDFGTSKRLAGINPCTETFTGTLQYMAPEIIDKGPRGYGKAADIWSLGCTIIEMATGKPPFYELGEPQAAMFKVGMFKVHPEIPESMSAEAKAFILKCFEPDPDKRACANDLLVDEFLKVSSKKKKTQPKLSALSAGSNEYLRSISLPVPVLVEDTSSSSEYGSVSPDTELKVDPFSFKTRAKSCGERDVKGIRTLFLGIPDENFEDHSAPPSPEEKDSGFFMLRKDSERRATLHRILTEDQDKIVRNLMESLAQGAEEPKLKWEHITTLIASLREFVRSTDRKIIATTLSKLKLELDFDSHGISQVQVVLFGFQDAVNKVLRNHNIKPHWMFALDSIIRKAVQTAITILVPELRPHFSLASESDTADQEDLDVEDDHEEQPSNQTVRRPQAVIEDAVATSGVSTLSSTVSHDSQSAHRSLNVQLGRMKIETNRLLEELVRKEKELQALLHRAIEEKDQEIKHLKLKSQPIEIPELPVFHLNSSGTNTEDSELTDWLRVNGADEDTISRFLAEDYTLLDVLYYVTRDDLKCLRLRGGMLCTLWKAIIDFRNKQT

[12] = target: Maternal embryonic leucine zipper kinase (Homo sapiens) (UniProt Q14680); assay: Inhibition of recombinant human MELK (1 to 340 end residues) at 1 uM using KKLNRTLSFAEPG as substrate incubated for 40 mins in presence of [gamma-33P]-ATP by scintillation counting method relative to control
Sequence of Maternal embryonic leucine zipper kinase (Homo sapiens) (Q14680 whole entry, looked up): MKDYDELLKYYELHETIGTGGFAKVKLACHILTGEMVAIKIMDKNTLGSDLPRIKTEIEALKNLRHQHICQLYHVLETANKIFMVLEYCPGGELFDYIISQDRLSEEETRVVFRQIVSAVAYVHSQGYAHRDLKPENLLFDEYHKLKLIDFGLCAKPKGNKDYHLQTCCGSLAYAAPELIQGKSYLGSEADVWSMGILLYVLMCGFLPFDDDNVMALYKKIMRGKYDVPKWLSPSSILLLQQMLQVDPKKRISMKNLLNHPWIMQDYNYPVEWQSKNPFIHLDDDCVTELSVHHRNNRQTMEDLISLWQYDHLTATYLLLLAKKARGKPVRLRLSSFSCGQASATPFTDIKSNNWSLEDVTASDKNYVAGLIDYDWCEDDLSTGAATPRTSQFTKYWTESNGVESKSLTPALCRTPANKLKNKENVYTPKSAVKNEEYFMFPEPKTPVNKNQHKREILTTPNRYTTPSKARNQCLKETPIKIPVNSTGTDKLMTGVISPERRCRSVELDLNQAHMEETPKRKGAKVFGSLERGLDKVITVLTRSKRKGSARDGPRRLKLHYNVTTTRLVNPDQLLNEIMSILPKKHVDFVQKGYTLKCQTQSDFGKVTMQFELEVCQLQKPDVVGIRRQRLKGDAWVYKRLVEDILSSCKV

[13] = target: RAC-beta serine/threonine-protein kinase (Homo sapiens) (UniProt P31751); assay: Inhibition of recombinant human PKBbeta (120 to end residues) at 1 uM using GRPRTSSFAEGKK as substrate incubated for 40 mins in presence of [gamma-33P]-ATP by scintillation counting method relative to control; method in brief: as §1
Sequence of RAC-beta serine/threonine-protein kinase (Homo sapiens) (P31751 whole entry): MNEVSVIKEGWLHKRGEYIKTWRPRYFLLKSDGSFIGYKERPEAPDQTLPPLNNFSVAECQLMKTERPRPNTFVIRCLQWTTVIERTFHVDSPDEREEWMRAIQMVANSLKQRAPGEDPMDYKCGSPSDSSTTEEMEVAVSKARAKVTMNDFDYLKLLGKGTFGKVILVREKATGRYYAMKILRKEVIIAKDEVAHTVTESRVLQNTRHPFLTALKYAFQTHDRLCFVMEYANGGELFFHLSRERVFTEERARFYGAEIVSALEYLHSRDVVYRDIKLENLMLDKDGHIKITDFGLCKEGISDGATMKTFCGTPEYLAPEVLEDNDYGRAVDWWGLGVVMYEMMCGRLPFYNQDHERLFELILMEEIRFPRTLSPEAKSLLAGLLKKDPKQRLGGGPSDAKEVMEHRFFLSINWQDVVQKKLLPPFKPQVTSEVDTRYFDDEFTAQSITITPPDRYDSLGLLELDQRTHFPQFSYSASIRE

MDA-MB-231 [14] = assay: Induction of apoptosis in human MDA-MB-231 cells assessed as decrease in Rb phosphorylation incubated for 48 hrs by Western blot analysis; format: functional, cell-based
Method in brief: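 Cells were treated for 48 h, washed three times with PBS, and lysed in RIPA buffer. Immunoblots used anti-Rb, anti-phospho-Rb, anti-Ki67 and anti-Bcl-2 (each 1:1000), with β-actin as loading control.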

HUVEC = assay: Antiproliferative activity against HUVEC cells assessed as reduction in cell viability measured upto 72 hrs by CCK8 assay; format: functional, cell-based; conditions: Homo sapiens
Method in brief: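 HUVECs, 3×10³ cells/well, kept in 1640 medium with 10% FBS at 37°C and 5% CO₂. Cells were treated at 20 or 40 nM or vehicle, and viability was read by CCK-8 (absorbance 450 nm) at 0, 12, 24, 36, 48, 60 and 72 h. Five replicates per sample.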

MDA-MB-231 [15] = assay: Induction of cell cycle arrest in human MDA-MB-231 cells assessed as accumulation in G2/M phase at 40 nM incubated for 36 hrs by propidium iodide staining based flow cytometry; format: functional
Method in brief: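 Cells were treated with graded concentrations for 36 h, then fixed overnight in 70% ice-cold ethanol at 4°C and resuspended in PBS. Staining used 50 µg/ml PI plus 5 µg/ml RNase at 37°C for 30 min. DNA content was analysed by FACS to give G0/G1, S and G2/M fractions.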

SiHa = assay: Antitumor activity against human SiHa cells xenografted in NOD/SCID BALB/c mouse assessed as reduction in Ki67 expression at 40 mg/kg, po measured after 21 days by hematoxylin and eosin staining based immunohistochemistry; format: functional, organism-based
Method in brief: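 Female NOD/SCID Balb/c mice, 6–8 weeks old, received 2×10^6 SiHa cells subcutaneously in the right flank. Once tumors reached 100 mm³, mice were randomized, 5 per group, and gavaged once daily for 21 days. Formalin-fixed, paraffin-embedded tumor sections were stained with Ki67 or CD31 antibody (1:100, 4 °C overnight), then biotin secondary and ABC-peroxidase/DAB, with hematoxylin counterstain.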

Cc1ccc(NC(=O)C2(C(=O)Nc3ccc(Nc4ncc(F)c(-c5cc(F)c6nc(C)n(C(C)C)c6c5)n4)cc3)CC2)cc1
inhibition [1]: 0% | inhibition [2]: 8% | inhibition (Mus musculus): Active | inhibition [3]: 6% | inhibition [4]: 29% | inhibition [5]: 23% | clearance [6]: 16.7 mL/min/kg | inhibition [7]: 0% | inhibition [8]: 7% | inhibition [9]: 0% | inhibition [10]: 47% | inhibition [11]: 0% | inhibition [12]: 53% | inhibition [13]: 0% | Activity (MDA-MB-231 [14]): Dose-dependent effect | inhibition (HUVEC): Dose-dependent effect

COc1cc2nccc(Oc3ccc(NC(=O)C4(C(=O)Nc5ccc(F)cc5)CC4)cc3)c2cc1OC [CABOZANTINIB]
Activity (MDA-MB-231 [15]): Active | inhibition (SiHa): Active

Reference: ChEMBL document CHEMBL4406821, “Novel dual inhibitors targeting CDK4 and VEGFR2 synergistically suppressed cancer progression and angiogenesis” (Eur J Med Chem, 2019)
